What is called inhibition is the change of the read-out against control, counted positive when it falls.

In all, about 120,000 compounds went through this assay and about 20 (0.02%) were called active.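 The calls were made as follows: active = inhibition above 30.3% in the primary screen of four-compound pools, then above 30% when the compound was retested; inconclusive = passed the primary limit but could not be retested; inactive = the rest.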 What follows is part of a selection rich in actives, with near analogues and random picks from the rest.

A short description of this assay: clotrimazole potentiators killing C. albicans biofilm, primary screen, 4-compound mixtures (AID 1242).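 Also: compounds exposed to preformed 24 h biofilms for 48 h; 0% = untreated biofilm control and 100% = clotrimazole plus chlorhexidine kill blank.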 The note with it: C. albicans biofilm persisters + clotrimazole, fluorescence viability, primary screen in compound mixtures, stronger effect = higher value. In short, it runs like this:
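System: C. albicans CAF4-2 wild-type biofilms; Medium: RPMI/MOPS medium, pH 7.0; Reagent: Clotrimazole, 50 µg/mL; Times: biofilm formation 24 h, compound exposure 48 h, 37 °C; Detection: 2-h Alamar Blue fluorescence, 535/590 nm excitation/emission; Evaluation: percent inhibition of biofilm viability.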

The mark [1] stands for this setting: measured here: individual compound retest, at 61 µM.

As to `CCc1ccc(Nc2nnc(SCC(=O)c3ccc4c(c3)NC(=O)CO4)s2)cc1`, the inhibition (at 7.6 µM unless noted) is 10.2% (inactive).

As for `COc1ccc(C(=O)OCC(=O)NCC2CCCO2)cc1[N+](=O)[O-]` (centres undefined), the inhibition (at 7.6 µM unless noted) is 12.1% (inactive).

Take `CN(c1ccccc1)S(=O)(=O)c1cc(C(=O)OCC(=O)N2CCN(C(=O)c3ccco3)CC2)ccc1Cl`: the inhibition (at 7.6 µM unless noted) was 13.3% (inactive).

Regarding `COc1cc2c(cc1OC)CC1(CCCCC1)N=C2`, the inhibition (at 7.6 µM unless noted) was 4.41% (inactive).

`Cc1ccc(C2CC(c3cccc(NS(C)(=O)=O)c3)=NN2S(C)(=O)=O)cc1` (centres undefined): the inhibition (at 7.6 µM unless noted) is 16% (inactive).

In the case of `COCCC(=O)Nc1ccc2c(c1)CN(C(=O)CCOC)CC2`, the inhibition (at 7.6 µM unless noted) is 18% (inactive).

`CC(C)(C)c1cc(NC(=O)NN2CCOCC2)nn1-c1c(Cl)cc(Cl)cc1Cl`: the inhibition (at 7.6 µM unless noted) is 5.67% (inactive).

On to `C=CCOCCN(C)C1=NS(=O)(=O)c2ccccc21`, for which the inhibition (at 7.6 µM unless noted) was 3.65% (inactive).

Consider `CN(C)S(=O)(=O)c1cccc(NC(=O)COC(=O)c2cc(=O)[nH]c(=O)[nH]2)c1`, for which the inhibition (at 7.6 µM unless noted) is 26.1% (inactive).

Regarding `CCOCCCN(C(=O)Cn1nnc(-c2ccc(OC)c(OC)c2)n1)C(CC)C(=O)NC1CCCC1` (centres undefined), the inhibition (at 7.6 µM unless noted) was 18.7% (inactive).

As to `Cc1cccc(N2CCN(c3ccc(C(N)=O)cc3[N+](=O)[O-])CC2)c1C`, the inhibition (at 7.6 µM unless noted) was 16.6% (inactive).

Consider `CCOC(=O)C1CCN(CCC(=O)Nc2cccc(C)c2)CC1`, for which, where the note is “at 7.6 µM unless noted”, the inhibition was 9.47% (inactive).

For `OCCC1CN(Cc2cccc(OC3CCCC3)c2)CCN1Cc1ccsc1` (centres undefined), the inhibition (at 7.6 µM unless noted) was 13.6% (inactive).

On to `CN(C)N(C)C(=O)C(O)(c1ccccc1)c1ccccc1`, for which the inhibition (at 7.6 µM unless noted) was 8.15% (inactive).

With `CCOc1ccc(NS(=O)(=O)c2ccc(C)c(C(N)=O)c2)cc1`, the inhibition (at 7.6 µM unless noted) is 13.4% (inactive).

In the case of `CCC(C)(C)NC(=O)/C=C/c1cc(OC)c(OC)c(S(=O)(=O)N2CCc3ccccc32)c1`, the inhibition (at 7.6 µM unless noted) is 12.1% (inactive).

As for `Cc1ccc(S(=O)(=O)/N=C(/Nc2ccc3[nH]c(=O)[nH]c3c2)c2ccccc2)cc1`, the inhibition (at 7.6 µM unless noted) is 25.2% (inactive).

`CCCCN(CC)CCNC(=O)CCNC(=O)Cn1ccc2ccccc2c1=O`: the inhibition (at 7.6 µM unless noted) was 8.03% (inactive).

As to `CN(CC(O)COc1ccc(S(=O)(=O)N2CCOCC2)cc1Cl)C1CCCCC1` (centres undefined), the inhibition (at 7.6 µM unless noted) was 28.8% (inactive).

Take `Nc1nc(NCC2CCCO2)nc(Nc2ccccc2F)c1[N+](=O)[O-]` (centres undefined): under “at 7.6 µM unless noted”, the inhibition is 13.6% (inactive).

Take `Cn1nc(C(C)(C)C)c([N+](=O)[O-])c1C(N)=O`: the inhibition reads like this: (at 7.6 µM) 56.6% (inactive); under setting [1], -53.4%.

In the case of `O=C1N(c2ccccc2)C(=Nc2ccccc2)SC12CC2`, the inhibition (at 7.6 µM unless noted) is 16.8% (inactive).

As for `CCN(CC)CCN(C(=O)c1ccc(N2C(=O)CCC2=O)cc1)c1nc2cc3c(cc2s1)OCO3`, where the note is “at 7.6 µM unless noted”, the inhibition is 4.15% (inactive).

In the case of `CCC(=O)NC(=S)Nc1ccc(NC(=O)c2ccco2)c(Cl)c1`, where the note is “at 7.6 µM unless noted”, the inhibition was 2.96% (inactive).

Take `O=C(c1cccc([N+](=O)[O-])c1)N1CCN(C(=O)c2ccco2)CC1`: under “at 7.6 µM unless noted”, the inhibition was 0.32% (inactive).

For `COC(=O)c1cccc(NS(C)(=O)=O)c1`, the inhibition (at 7.6 µM unless noted) was 13.2% (inactive).

For `Cn1ccc(NC(=O)Nc2ccc(Cl)cc2)n1`, the inhibition (at 7.6 µM unless noted) is 16.2% (inactive).

For `Cc1ccc(O)c(NC(=S)NC(=O)COc2ccc(Br)cc2)c1`, the inhibition (at 7.6 µM unless noted) was 9.22% (inactive).

For `CCN(CC)C(=O)C(=O)Nc1cccc(Br)c1`, the inhibition (at 7.6 µM unless noted) was 10% (inactive).

In the case of `COc1ccccc1CNC(=O)CNC(=O)c1cn(-c2ccccc2OC)c(=O)c2ccccc12`, the inhibition (at 7.6 µM unless noted) is 24.6% (inactive).

On to `OCCC1CN(Cc2ccc(Oc3ncccn3)cc2)CCN1CCc1ccccc1` (centres undefined), for which the inhibition (at 7.6 µM unless noted) was 23.9% (inactive).

As to `CC(NCc1nc2ccccc2n1C)C12CC3CC(CC(C3)C1)C2` (centres undefined), the inhibition is 63.4% (inactive) (at 7.6 µM) and 0.64% under setting [1].

As for `O=C(NC(=S)Nc1ccc(S(=O)(=O)Nc2ncccn2)cc1)c1cccc(Br)c1`, the inhibition (at 7.6 µM unless noted) is 20.2% (inactive).

As for `Nc1c(N(CCO)C(=O)C2CCCCC2)c(=O)[nH]c(=O)n1Cc1ccccc1`, for the setting “at 7.6 µM unless noted”, the inhibition was 4.09% (inactive).

In the case of `Cc1cc(C)c(C)c(S(=O)(=O)N[C@@H](C)C(=O)OC(C)C(=O)NC(N)=O)c1C` (some centres undefined), the inhibition (at 7.6 µM unless noted) was 14.7% (inactive).

For the compound `Cc1ccc(S(=O)(=O)/N=C(\N)c2ccc(F)cc2)cc1`, the inhibition (at 7.6 µM unless noted) was 3.79% (inactive).

In the case of `O=C(OCc1ccc([N+](=O)[O-])cc1)c1ccccn1`, where the note is “at 7.6 µM unless noted”, the inhibition was 15% (inactive).

For the compound `Cc1cc(C)n(-c2ccc(C(=O)O)cc2[N+](=O)[O-])n1`, the inhibition (at 7.6 µM unless noted) is 2.45% (inactive).

`COc1cc(N/C=C2\CC(=O)NC(C)=C2C#N)cc(OC)c1OC`: where the note is “at 7.6 µM unless noted”, the inhibition was 14.1% (inactive).

As to `O=C(Nc1ccc(F)cc1)N1CCCC(c2nc3c(nnn3Cc3ccccc3Cl)c(=O)[nH]2)C1` (centres undefined), the inhibition (at 7.6 µM unless noted) was 11.9% (inactive).

`NC(=O)Cc1nc2scc(-c3ccc(Cl)cc3)c2c(=O)[nH]1`: the inhibition (at 7.6 µM unless noted) was 4.85% (inactive).

Regarding `CC(=O)Nc1ccc(OCC(=O)NCc2ccc(C)cc2)cc1`, the inhibition (at 7.6 µM unless noted) was 10.5% (inactive).

For the compound `COc1ccc(C2NC(=S)NC3=C2CCc2ccccc23)cc1OC` (centres undefined), where the note is “at 7.6 µM unless noted”, the inhibition was 18.9% (inactive).

Take `COc1ccc(Cl)cc1CSc1ncn[nH]1`: the inhibition (at 7.6 µM unless noted) was 13.5% (inactive).

Consider `COc1cccc(-n2c(=S)sc3c(=O)n(-c4ccccc4OC)c(SCC4OCCO4)nc32)c1`, for which, under “at 7.6 µM unless noted”, the inhibition was 28.1% (inactive).

With `OC1CCCN(c2ncnc3c2nnn3Cc2c(F)cccc2Cl)C1` (centres undefined), under “at 7.6 µM unless noted”, the inhibition was 19.6% (inactive).

With `Cc1cnc(C(=O)OCC(=O)N2CCc3ccccc32)cn1`, where the note is “at 7.6 µM unless noted”, the inhibition is -4.77% (inactive).

Turning to `COCCn1c(C)cc(C(=O)CSc2nc3ccccc3c(=O)n2C(C)COC)c1C` (centres undefined), the inhibition (at 7.6 µM unless noted) was 8.22% (inactive).

Turning to `Cc1nc(CNS(=O)(=O)c2cc([N+](=O)[O-])ccc2C)cs1`, the inhibition (at 7.6 µM unless noted) is 22.4% (inactive).

For `CCCCCCCC(=O)OC(CN1CCCCCC1)CN1CCCC1=O` (centres undefined), under “at 7.6 µM unless noted”, the inhibition is 0.73% (inactive).

`COc1ccccc1N1CCN(C(=O)CSc2ncnc3c2cnn3-c2ccc(C)c(C)c2)CC1`: for the setting “at 7.6 µM unless noted”, the inhibition is 19.7% (inactive).

On to `CCOc1cc(C2C(C(=O)OC(C)C)=C(C)NC3=C2C(=O)CCC3)cc([N+](=O)[O-])c1O` (centres undefined), for which, for the setting “at 7.6 µM unless noted”, the inhibition was 16.6% (inactive).
